# How the values were obtained:
# Histamine H3 receptor = Histamine H3 receptor (Homo sapiens, UniProt Q9Y5N1); assay: Displacement of [3H]-alpha-methylhistamine from human histamine H3 receptor stably expressed in HEK Flp-In cells after 90 mins by microbeta scintillation counting method; format: cell-based
# [1] = molecular target: Muscarinic acetylcholine receptor M2 (Homo sapiens, UniProt P08172); assay: Displacement of [3H]-QNB/[3H]-NMS from human muscarinic M2 receptor expressed in stable CHO cells after 90 mins by microbeta scintillation counting method; format: cell-based
# Chain of Muscarinic acetylcholine receptor M2 (P08172 whole entry): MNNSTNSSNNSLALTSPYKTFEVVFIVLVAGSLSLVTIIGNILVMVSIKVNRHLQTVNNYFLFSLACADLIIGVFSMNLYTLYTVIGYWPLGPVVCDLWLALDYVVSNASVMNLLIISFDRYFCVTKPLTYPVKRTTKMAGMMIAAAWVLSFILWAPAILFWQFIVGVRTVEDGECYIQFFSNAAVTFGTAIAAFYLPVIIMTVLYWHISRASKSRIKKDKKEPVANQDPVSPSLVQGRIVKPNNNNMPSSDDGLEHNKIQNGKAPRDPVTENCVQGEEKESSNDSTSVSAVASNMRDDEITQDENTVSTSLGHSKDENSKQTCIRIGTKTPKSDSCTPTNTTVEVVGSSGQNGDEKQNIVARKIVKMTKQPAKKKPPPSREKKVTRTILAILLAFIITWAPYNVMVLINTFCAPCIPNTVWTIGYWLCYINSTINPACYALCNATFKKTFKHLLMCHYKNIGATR
# [2] = molecular target: Muscarinic acetylcholine receptor M3 (Homo sapiens, UniProt P20309); assay: Displacement of [3H]-QNB/[3H]-NMS from human muscarinic M3 receptor expressed in stable CHO cells after 90 mins by microbeta scintillation counting method; format: cell-based
# Chain of Muscarinic acetylcholine receptor M3 (P20309 whole entry): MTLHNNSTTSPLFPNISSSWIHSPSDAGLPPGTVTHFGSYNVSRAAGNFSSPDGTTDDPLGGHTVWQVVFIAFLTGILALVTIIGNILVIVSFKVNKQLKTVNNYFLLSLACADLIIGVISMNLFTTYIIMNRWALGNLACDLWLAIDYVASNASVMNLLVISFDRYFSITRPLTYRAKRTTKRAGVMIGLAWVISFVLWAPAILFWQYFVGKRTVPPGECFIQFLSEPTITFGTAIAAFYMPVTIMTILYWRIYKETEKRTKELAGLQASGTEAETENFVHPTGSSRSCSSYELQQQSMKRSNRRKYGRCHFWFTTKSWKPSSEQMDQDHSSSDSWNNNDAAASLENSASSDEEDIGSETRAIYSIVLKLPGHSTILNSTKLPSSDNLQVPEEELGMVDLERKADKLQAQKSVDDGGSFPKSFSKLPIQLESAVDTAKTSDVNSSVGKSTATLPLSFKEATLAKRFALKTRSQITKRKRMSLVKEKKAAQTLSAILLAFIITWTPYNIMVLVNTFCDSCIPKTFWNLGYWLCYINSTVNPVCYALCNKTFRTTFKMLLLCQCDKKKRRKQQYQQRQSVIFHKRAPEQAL
# [3] = molecular target: Muscarinic acetylcholine receptor M4 (Homo sapiens, UniProt P08173); assay: Displacement of [3H]-QNB/[3H]-NMS from human muscarinic M4 receptor expressed in stable CHO cells after 90 mins by microbeta scintillation counting method; format: cell-based
# Chain of Muscarinic acetylcholine receptor M4 (P08173 whole entry): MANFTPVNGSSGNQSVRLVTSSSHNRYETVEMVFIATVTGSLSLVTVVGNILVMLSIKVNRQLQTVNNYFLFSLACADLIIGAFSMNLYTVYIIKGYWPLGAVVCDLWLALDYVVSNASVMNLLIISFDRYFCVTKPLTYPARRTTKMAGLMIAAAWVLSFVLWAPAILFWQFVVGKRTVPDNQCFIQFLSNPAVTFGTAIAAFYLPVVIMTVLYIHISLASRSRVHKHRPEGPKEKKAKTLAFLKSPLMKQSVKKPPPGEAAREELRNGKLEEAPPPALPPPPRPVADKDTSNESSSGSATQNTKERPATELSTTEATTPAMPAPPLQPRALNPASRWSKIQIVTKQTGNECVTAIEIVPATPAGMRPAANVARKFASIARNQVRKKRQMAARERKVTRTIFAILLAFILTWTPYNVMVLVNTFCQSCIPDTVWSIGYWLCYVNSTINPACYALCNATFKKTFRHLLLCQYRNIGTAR
# [4] = molecular target: Alpha-2A adrenergic receptor (Homo sapiens, UniProt P08913); assay: Displacement of [3H]-rauwolscine from recombinant human alpha2A adrenergic receptor stably expressed in MDCK cells at 10 uM measured after 90 mins by microbeta scintillation counting method relative to control; format: cell-based; details: probe [3H]-rauwolscine
# Chain of Alpha-2A adrenergic receptor (P08913 whole entry): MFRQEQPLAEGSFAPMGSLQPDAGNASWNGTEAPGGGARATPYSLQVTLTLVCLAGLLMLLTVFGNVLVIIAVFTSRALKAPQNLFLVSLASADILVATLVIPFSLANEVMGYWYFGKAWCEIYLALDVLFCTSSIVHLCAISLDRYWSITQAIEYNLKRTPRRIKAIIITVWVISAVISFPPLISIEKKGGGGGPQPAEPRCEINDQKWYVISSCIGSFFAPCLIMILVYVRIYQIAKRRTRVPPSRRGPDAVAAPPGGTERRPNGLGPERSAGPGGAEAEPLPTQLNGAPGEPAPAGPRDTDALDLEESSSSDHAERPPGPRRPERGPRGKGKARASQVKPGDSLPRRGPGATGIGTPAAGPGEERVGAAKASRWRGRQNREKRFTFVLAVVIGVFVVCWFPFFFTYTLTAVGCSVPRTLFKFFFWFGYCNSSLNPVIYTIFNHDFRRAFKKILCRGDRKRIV
# [5] = molecular target: T1, Alpha-2B adrenergic receptor (Homo sapiens, UniProt P18089); assay: Displacement of [3H]-rauwolscine from recombinant human alpha2B adrenergic receptor transiently expressed in HEKT cells at 10 uM measured after 90 mins by microbeta scintillation counting method relative to control; format: cell-based; details: probe [3H]-rauwolscine
# T1 sequence (P18089 whole entry): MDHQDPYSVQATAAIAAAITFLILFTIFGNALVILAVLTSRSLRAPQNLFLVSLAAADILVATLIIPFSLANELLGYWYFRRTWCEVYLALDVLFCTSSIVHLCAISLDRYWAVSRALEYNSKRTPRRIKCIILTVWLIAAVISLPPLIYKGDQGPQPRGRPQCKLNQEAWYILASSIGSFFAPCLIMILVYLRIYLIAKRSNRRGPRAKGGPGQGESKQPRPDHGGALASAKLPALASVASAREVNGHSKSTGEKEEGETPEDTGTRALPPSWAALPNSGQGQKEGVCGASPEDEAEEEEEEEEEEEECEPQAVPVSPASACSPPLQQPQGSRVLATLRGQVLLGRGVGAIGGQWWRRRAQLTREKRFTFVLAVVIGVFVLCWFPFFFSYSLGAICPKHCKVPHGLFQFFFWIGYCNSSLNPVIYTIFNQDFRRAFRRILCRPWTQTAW
# [6] = molecular target: T2, Neuronal acetylcholine receptor; alpha3/beta4 (Homo sapiens, UniProt P30926+P32297); assay: Displacement of [3H]-epibatidine from recombinant human alpha3beta4 nACHR stably expressed in HEK cells measured after 90 mins by microbeta scintillation counting method; format: cell-based
# T2 sequence (P30926 whole entry): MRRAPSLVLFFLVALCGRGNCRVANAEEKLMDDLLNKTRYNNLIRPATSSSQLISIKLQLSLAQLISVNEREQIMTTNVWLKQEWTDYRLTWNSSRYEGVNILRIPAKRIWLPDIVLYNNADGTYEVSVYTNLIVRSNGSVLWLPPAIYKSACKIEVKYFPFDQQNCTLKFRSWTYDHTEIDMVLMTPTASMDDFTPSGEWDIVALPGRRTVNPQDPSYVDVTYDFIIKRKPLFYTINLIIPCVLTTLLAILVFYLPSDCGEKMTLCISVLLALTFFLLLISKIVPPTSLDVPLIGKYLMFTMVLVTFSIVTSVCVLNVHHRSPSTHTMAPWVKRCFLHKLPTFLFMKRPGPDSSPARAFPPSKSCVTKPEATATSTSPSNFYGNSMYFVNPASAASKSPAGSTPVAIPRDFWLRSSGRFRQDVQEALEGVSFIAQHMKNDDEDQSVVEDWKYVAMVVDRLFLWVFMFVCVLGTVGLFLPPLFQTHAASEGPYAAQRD
# T2 sequence (P32297 whole entry): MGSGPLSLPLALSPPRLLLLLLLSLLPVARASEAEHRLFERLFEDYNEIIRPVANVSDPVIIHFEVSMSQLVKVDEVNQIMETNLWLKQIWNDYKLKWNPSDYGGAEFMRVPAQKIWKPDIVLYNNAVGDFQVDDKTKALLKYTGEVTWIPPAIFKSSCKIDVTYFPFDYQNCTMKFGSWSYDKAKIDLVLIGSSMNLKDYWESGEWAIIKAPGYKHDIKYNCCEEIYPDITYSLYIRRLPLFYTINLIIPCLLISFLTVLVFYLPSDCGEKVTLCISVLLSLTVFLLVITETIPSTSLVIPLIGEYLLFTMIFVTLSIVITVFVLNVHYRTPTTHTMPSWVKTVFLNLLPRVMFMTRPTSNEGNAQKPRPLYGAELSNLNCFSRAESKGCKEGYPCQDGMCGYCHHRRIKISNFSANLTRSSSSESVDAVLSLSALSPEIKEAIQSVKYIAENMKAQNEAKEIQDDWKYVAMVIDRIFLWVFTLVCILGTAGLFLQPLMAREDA
# [7] = molecular target: 5-hydroxytryptamine receptor 2C (Homo sapiens, UniProt P28335); assay: Displacement of [3H]-mesulergine from recombinant human 5HT2C receptor transiently expressed in HEKT cell membranes measured after 90 mins by microbeta scintillation counting method
# Chain of 5-hydroxytryptamine receptor 2C (P28335 whole entry): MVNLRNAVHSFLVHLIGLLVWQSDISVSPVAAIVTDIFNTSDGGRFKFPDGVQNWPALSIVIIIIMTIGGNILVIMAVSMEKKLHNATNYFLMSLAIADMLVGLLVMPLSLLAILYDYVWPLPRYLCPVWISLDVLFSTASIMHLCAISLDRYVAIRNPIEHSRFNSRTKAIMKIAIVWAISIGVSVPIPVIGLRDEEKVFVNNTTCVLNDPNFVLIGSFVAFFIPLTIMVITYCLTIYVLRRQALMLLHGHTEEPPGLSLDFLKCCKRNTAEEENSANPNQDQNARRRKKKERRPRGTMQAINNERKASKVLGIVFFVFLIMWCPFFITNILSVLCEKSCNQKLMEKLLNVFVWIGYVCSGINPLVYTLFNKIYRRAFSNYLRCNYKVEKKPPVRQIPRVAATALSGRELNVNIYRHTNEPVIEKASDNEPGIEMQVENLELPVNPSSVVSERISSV
# [8] = molecular target: Muscarinic acetylcholine receptor M2 (Homo sapiens) (UniProt P08172); assay: Displacement of [3H]-QNB/[3H]-NMS from human muscarinic M2 receptor expressed in stable CHO cells at 10 uM after 90 mins by microbeta scintillation counting method relative to control; format: cell-based
# Chain of Muscarinic acetylcholine receptor M2 (Homo sapiens) (P08172 whole entry): as the sequence (P08172 whole entry) above
# Method in brief: (§1)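 Primary screen at 10 μM compound, expressed as % receptor inhibition, from at least three experiments.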
# [9] = molecular target: T1, Alpha-2B adrenergic receptor; assay: Displacement of [3H]-rauwolscine from recombinant human alpha2B adrenergic receptor transiently expressed in HEKT cells measured after 90 mins by microbeta scintillation counting method; format: cell-based
# [10] = molecular target: T2, Neuronal acetylcholine receptor; alpha3/beta4; assay: Displacement of [3H]-epibatidine from recombinant human alpha3beta4 nACHR stably expressed in HEK cells at 10 uM measured after 90 mins by microbeta scintillation counting method relative to control; format: cell-based; method in brief: as §1
# D(1B) dopamine receptor = D(1B) dopamine receptor (Homo sapiens, UniProt P21918); assay: Displacement of [3H]-SCH23390 from recombinant human D5 receptor transiently expressed in HEK cell membranes measured after 90 mins by microbeta scintillation counting method
# Chain of D(1B) dopamine receptor (P21918 whole entry): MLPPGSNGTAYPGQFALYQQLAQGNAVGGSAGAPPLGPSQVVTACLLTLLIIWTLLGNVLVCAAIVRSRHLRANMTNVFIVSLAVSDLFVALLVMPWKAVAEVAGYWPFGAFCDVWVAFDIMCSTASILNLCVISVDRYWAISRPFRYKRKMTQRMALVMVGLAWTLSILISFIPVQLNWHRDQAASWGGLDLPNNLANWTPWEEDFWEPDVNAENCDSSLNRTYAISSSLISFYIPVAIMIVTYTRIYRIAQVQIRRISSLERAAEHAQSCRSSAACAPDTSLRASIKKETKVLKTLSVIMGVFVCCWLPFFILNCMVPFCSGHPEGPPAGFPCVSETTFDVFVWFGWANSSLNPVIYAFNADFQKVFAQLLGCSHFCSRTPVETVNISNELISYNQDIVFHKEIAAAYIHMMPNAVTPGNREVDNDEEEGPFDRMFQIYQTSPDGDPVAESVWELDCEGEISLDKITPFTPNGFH
# Chain of Histamine H3 receptor (Q9Y5N1 whole entry): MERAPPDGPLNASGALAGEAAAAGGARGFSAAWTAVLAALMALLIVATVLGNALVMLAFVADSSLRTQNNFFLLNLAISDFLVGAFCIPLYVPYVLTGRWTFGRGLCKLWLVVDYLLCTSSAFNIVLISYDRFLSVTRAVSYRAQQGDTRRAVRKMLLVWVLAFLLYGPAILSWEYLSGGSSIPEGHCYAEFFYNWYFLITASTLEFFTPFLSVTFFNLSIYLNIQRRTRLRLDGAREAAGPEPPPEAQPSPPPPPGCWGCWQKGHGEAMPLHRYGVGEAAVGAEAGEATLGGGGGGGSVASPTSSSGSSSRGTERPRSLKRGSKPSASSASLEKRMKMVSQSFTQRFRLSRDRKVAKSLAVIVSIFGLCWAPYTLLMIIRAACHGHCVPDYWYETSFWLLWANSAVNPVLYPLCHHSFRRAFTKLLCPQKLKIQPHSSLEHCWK
Ki (Histamine H3 receptor) [nM],Ki [1] [nM],Ki [2] [nM],Ki [3] [nM],"inhibition at […], 10 µM [4] [%]","inhibition at […], 10 µM [5] [%]",Ki [6] [nM],Ki [7] [nM],inhibition [8] [%],Ki [9] [nM],inhibition [10] [%],Ki (D(1B) dopamine receptor) [nM],SMILES
509,52,514,590,< 50,< 50,8520,–,–,–,–,–,COc1ccccc1N1CCC2(CCN(CCCSc3nnc(-c4ccccc4)n3C)CC2)CC1
–,–,–,–,–,–,–,159,< 50,241,< 50,3020,COc1ccccc1N1CCN(CCCSc2nnc(-c3ccccc3)n2C)CC1

# From ChEMBL document CHEMBL4396871, “Leveraging a Low-Affinity Diazaspiro Orthosteric Fragment to Reduce Dopamine D3 Receptor (D3R) Ligand Promiscuity across Highly Conserved Aminergic G-Protein-Coupled Receptors (GPCRs)” (J Med Chem, 2019)
